Laboratory results published in ChEMBL document CHEMBL4138097, “Investigation of pyrazolo-sulfonamides as putative small molecule oxytocin receptor agonists” (Eur J Med Chem, 2017).
Active and inactive are the calls of the source. The rule behind the calls is not given here. Where a SMILES comes first, the peptide text is derived from it. Bridges are numbered along the chain shown (N, C = ends). [ ]: non-standard residue; d: D form. Orn = NCCC[C@H](N)C(=O)O; Mpa = O=C(O)CCS

Experiments:
[1] = molecular target: T1, Oxytocin receptor (Homo sapiens) (UniProt P30559); test: Antagonist activity at human OTR expressed in HEK293 cell membranes assessed as inhibition of OT-induced IP1 accumulation by measuring IP1 level at 100 nM measured after 1 hr by flourescence assay relative to control; format: functional, cell-based; set-up: scale not given: the % may be the effect or the level left
T1 sequence (whole entry): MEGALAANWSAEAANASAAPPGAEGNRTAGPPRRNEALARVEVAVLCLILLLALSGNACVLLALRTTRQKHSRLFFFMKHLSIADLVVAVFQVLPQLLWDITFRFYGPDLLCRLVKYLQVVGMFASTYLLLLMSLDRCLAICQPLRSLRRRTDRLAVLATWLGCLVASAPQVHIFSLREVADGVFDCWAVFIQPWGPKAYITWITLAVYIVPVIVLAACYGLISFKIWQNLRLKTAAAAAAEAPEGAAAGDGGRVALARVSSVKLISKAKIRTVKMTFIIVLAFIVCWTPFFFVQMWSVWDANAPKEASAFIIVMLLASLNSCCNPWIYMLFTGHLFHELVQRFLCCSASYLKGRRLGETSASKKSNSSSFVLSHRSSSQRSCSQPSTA

[2] = molecular target: T1, Oxytocin receptor (Homo sapiens); test: Antagonist activity at human OTR expressed in HEK293 cell membranes assessed as inhibition of OT-induced IP1 accumulation by measuring IP1 level at 10 uM measured after 1 hr by fluorescence assay relative to control; format: functional, cell-based; set-up: scale not given: the % may be the effect or the level left
Oxytocin receptor [3] = molecular target: T2, Oxytocin receptor (Homo sapiens, UniProt P30559); test: Antagonist activity at human OTR expressed in HEK293 cell membranes assessed as inhibition of OT-induced IP1 accumulation measured after 1 hr by fluorescence assay; format: functional, cell-based
T2 sequence (P30559 whole entry): T1 sequence (whole entry)

Vasopressin V1a receptor [4] = molecular target: T3, Vasopressin V1a receptor (Homo sapiens, UniProt P37288); test: Antagonist activity at human vasopressin 1a receptor expressed in HEK293 cell membranes assessed as inhibition of AVP-induced IP1 accumulation by measuring IP1 level at 100 nM measured after 1 hr by fluorescence assay relative to control; format: functional, cell-based; set-up: scale not given: the % may be the effect or the level left
Target sequence in this assay (P37288 whole entry, looked up): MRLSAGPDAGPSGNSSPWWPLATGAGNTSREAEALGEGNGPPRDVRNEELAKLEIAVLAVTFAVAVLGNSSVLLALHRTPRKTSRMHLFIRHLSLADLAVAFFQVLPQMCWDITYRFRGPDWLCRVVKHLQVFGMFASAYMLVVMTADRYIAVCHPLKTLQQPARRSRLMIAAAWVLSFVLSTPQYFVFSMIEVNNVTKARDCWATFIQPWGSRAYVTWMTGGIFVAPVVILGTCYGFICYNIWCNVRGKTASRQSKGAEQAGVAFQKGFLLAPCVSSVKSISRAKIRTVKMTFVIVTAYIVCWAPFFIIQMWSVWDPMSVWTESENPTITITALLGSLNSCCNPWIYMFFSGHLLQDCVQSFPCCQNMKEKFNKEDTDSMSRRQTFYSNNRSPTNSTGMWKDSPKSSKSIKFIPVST

Vasopressin V1a receptor [5] = molecular target: T3, Vasopressin V1a receptor; test: Antagonist activity at human vasopressin 1a receptor expressed in HEK293 cell membranes assessed as inhibition of AVP-induced IP1 accumulation by measuring IP1 level at 10 uM measured after 1 hr by fluorescence assay relative to control; format: functional, cell-based; set-up: scale not given: the % may be the effect or the level left
Target sequence in this assay (P37288 whole entry, looked up): as above

Vasopressin V1a receptor [6] = molecular target: T3, Vasopressin V1a receptor; test: Antagonist activity at human vasopressin 1a receptor expressed in HEK293 cell membranes assessed as inhibition of AVP-induced IP1 accumulation measured after 1 hr by fluorescence assay; format: functional, cell-based
Target sequence in this assay (P37288 whole entry): as the sequence (P37288 whole entry, looked up) above

[7] = molecular target: T1, Oxytocin receptor (Homo sapiens); test: Antagonist activity at human OTR expressed in CHO cell membranes assessed as inhibition of OT-induced IP1 accumulation by measuring IP1 level at 100 nM measured after 1 hr by fluorescence assay relative to control; format: functional, cell-based; set-up: scale not given: the % may be the effect or the level left
[8] = molecular target: T1, Oxytocin receptor (Homo sapiens); test: Antagonist activity at human OTR expressed in CHO cell membranes assessed as inhibition of OT-induced IP1 accumulation by measuring IP1 level at 10 uM measured after 1 hr by fluorescence assay relative to control; format: functional, cell-based; set-up: scale not given: the % may be the effect or the level left
Oxytocin receptor [9] = molecular target: T2, Oxytocin receptor; test: Antagonist activity at human OTR expressed in CHO cell membranes assessed as inhibition of OT-induced IP1 accumulation measured after 1 hr by fluorescence assay; format: functional, cell-based
Vasopressin V1a receptor [10] = molecular target: T3, Vasopressin V1a receptor; test: Antagonist activity at human vasopressin 1a receptor expressed in CHO cell membranes assessed as inhibition of AVP-induced IP1 accumulation by measuring IP1 level at 100 nM measured after 1 hr by fluorescence assay relative to control; format: functional, cell-based; set-up: scale not given: the % may be the effect or the level left
Target sequence in this assay (P37288 whole entry, looked up): as above

Vasopressin V1a receptor [11] = molecular target: T3, Vasopressin V1a receptor; test: Antagonist activity at human vasopressin 1a receptor expressed in CHO cell membranes assessed as inhibition of AVP-induced IP1 accumulation by measuring IP1 level at 10 uM measured after 1 hr by fluorescence assay relative to control; format: functional, cell-based; set-up: scale not given: the % may be the effect or the level left
Target sequence in this assay (P37288 whole entry, looked up): as above

Vasopressin V1a receptor [12] = molecular target: T3, Vasopressin V1a receptor; test: Antagonist activity at human vasopressin 1a receptor expressed in CHO cell membranes assessed as inhibition of AVP-induced IP1 accumulation by measuring IP1 level measured after 1 hr by fluorescence assay; format: functional, cell-based
Target sequence in this assay (P37288 whole entry): as the sequence (P37288 whole entry, looked up) above

[13] = molecular target: T1, Oxytocin receptor (Homo sapiens); test: Antagonist activity at human OTR expressed in HEK293 cell membranes assessed as inhibition of OT-induced increase in Ca2+ flux by measuring intracellular calcium level at 10 uM preincubated for 5 mins followed by OT addition measured after 5 mins for every 2 secs by Ca5 dye based FLIPR assay (reference value: 4.5 +/- 0.1%); format: functional
How it was run: (§1)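 HEK cells were pre-incubated 5 min with compound (10 μM) or vehicle (0.1% DMSO). Agonist was then added: OT for hOTR, AVP for hV1aR. Peak Ca5 fluorescence was taken as fold-change over baseline. A 4-parameter fit gave pEC50 and Max. Run in duplicate with 5-6 independent replicates, mean ± S.E.M.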

Vasopressin V1a receptor [14] = molecular target: T3, Vasopressin V1a receptor; test: Antagonist activity at human vasopressin 1a receptor expressed in HEK293 cell membranes assessed as inhibition of AVP-induced increase in Ca2+ flux by measuring intracellular calcium level at 10 uM preincubated for 5 mins followed by AVP addition measured after 5 mins for every 2 secs by Ca5 dye based FLIPR assay (reference value: 5.2 +/- 0.2%); format: functional; how it was run: as §1
Target sequence in this assay (P37288 whole entry, looked up): as above

Oxytocin receptor [15] = molecular target: T2, Oxytocin receptor; test: Displacement of [3H]-oxytocin from human OTR expressed in HEK293 cell membranes after 90 mins by microbeta scintillation counting method
Vasopressin V1a receptor [16] = molecular target: T3, Vasopressin V1a receptor; test: Displacement of [3H]-vasopressin from human vasopressin 1a receptor expressed in HEK293 cell membranes after 90 mins by microbeta scintillation counting method
Target sequence in this assay (P37288 whole entry): as the sequence (P37288 whole entry, looked up) above

[17] = molecular target: T1, Oxytocin receptor (Homo sapiens); test: Agonist activity at human OTR expressed in HEK293 cell membranes induction of IP1 accumulation at 0.1 to 10 uM measured after 1 hr by fluorescence assay; format: functional, cell-based
How it was run: (§2)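 IP1 accumulation in HEK or stably transfected CHO cells expressing hOTR or hV1aR. Compounds tested alone at 100 nM and 10 μM against vehicle (basal). Reference agonist was OT 10 nM at hOTR or AVP 10 nM at hV1aR. Non-transfected HEK cells given OT served as a specificity check. Mean ± S.E.M.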

Vasopressin V1a receptor [18] = molecular target: T3, Vasopressin V1a receptor; test: Agonist activity at human vasopressin 1a receptor expressed in HEK293 cell membranes assessed as induction of IP1 accumulation at 0.1 to 10 uM measured after 1 hr by fluorescence assay; format: functional, cell-based; how it was run: as §2
Target sequence in this assay (P37288 whole entry, looked up): as above

[19] = molecular target: T1, Oxytocin receptor (Homo sapiens); test: Positive allosteric modulation of human OTR expressed in HEK293 cell membranes assessed as increase in OT-induced IP1 accumulation at 10 uM measured after 1 hr by fluorescence assay; format: functional, cell-based
How it was run: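 hOTR-transfected HEK cells treated with ~EC10 OT (3 nM) plus compound (10 μM) or vehicle (0.1% DMSO). IP1 measured and compared with OT plus vehicle. Mean ± S.E.M.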

[20] = molecular target: T1, Oxytocin receptor (Homo sapiens); test: Agonist activity at human OTR expressed in HEK293 cell membranes assessed as increase in Ca2+ flux at 0.1 to 10 uM measured after 5 mins for every 2 secs by Ca5 dye based FLIPR assay; format: functional
How it was run: (§3)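 Intracellular Ca2+ read by FLIPR with Ca5 dye in HEK or stably transfected CHO cells expressing hOTR or hV1aR. Compounds added alone at 100 nM and 10 μM. Response taken as the change in fluorescence.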

Vasopressin V1a receptor [21] = molecular target: T3, Vasopressin V1a receptor; test: Agonist activity at human vasopressin 1a receptor expressed in HEK293 cell membranes assessed as increase in Ca2+ flux at 0.1 to 10 uM measured after 5 mins for every 2 secs by Ca5 dye based FLIPR assay; format: functional; how it was run: as §3
[22] = molecular target: T1, Oxytocin receptor (Homo sapiens); test: Agonist activity at human OTR expressed in CHO cell membranes assessed as increase in Ca2+ flux at 0.1 to 10 uM measured after 5 mins for every 2 secs by Ca5 dye based FLIPR assay; format: functional; how it was run: as §3
Vasopressin V1a receptor [23] = molecular target: T3, Vasopressin V1a receptor; test: Agonist activity at human vasopressin 1a receptor expressed in CHO cell membranes assessed as increase in Ca2+ flux at 0.1 to 10 uM measured after 5 mins for every 2 secs by Ca5 dye based FLIPR assay; format: functional; how it was run: as §3
[24] = molecular target: T1, Oxytocin receptor (Homo sapiens); test: Agonist activity at human OTR expressed in CHO cell membranes assessed as induction of IP1 accumulation at 0.1 to 10 uM measured after 1 hr by fluorescence assay; format: functional, cell-based; how it was run: as §2
Vasopressin V1a receptor [25] = molecular target: T3, Vasopressin V1a receptor; test: Agonist activity at human vasopressin 1a receptor expressed in CHO cell membranes assessed as induction of IP1 accumulation at 0.1 to 10 uM measured after 1 hr by fluorescence assay; format: functional, cell-based; how it was run: as §2

Compound	Activity [1]	Activity [2]	IC50 (Oxytocin receptor [3]; read-out: pIC50 (converted))	Activity (Vasopressin V1a receptor [4])	Activity (Vasopressin V1a receptor [5])	IC50 (Vasopressin V1a receptor [6])	Activity [7]	Activity [8]	IC50 (Oxytocin receptor [9])	Activity (Vasopressin V1a receptor [10])	Activity (Vasopressin V1a receptor [11])	IC50 (Vasopressin V1a receptor [12])	%max [13]	%max (Vasopressin V1a receptor [14])	Ki (Oxytocin receptor [15])	Ki (Vasopressin V1a receptor [16])	Activity (Vasopressin V1a receptor [18])	Activity [19]	Activity [20]	Activity (Vasopressin V1a receptor [21])	also measured
Cn1nccc1NS(=O)(=O)c1ccc(Cl)cc1	82.5%	72.5%	> 10 µM	112%	105%	> 10 µM	90.5%	94.7%	> 10 µM	100%	105%	> 10 µM	4%	5%	> 10 µM	> 10 µM	inactive	inactive	inactive	inactive	Activity [17]: inactive; Activity [22]: inactive; Activity (Vasopressin V1a receptor [23]): inactive; Activity [24]: inactive; Activity (Vasopressin V1a receptor [25]): inactive
Cn1nccc1NS(=O)(=O)c1ccc(C(F)(F)F)cc1	98.3%	90.4%	> 10 µM	84.7%	77.9%	> 10 µM	85.5%	79.5%	> 10 µM	86.5%	79.3%	> 10 µM	4.4%	5.1%	> 10 µM	> 10 µM	inactive	inactive	inactive	inactive	Activity [17]: inactive; Activity [22]: inactive; Activity (Vasopressin V1a receptor [23]): inactive; Activity [24]: inactive; Activity (Vasopressin V1a receptor [25]): inactive
O=S(=O)(Nc1ccnn1-c1ccccn1)c1ccc(Cl)cc1	89.5%	78.1%	> 10 µM	85.9%	80.2%	> 10 µM	83.9%	71.1%	> 10 µM	103%	116%	> 10 µM	4.5%	5.3%	> 10 µM	> 10 µM	inactive	inactive	inactive	inactive	Activity [22]: inactive; Activity (Vasopressin V1a receptor [23]): inactive; Activity [24]: inactive; Activity (Vasopressin V1a receptor [25]): inactive
O=S(=O)(Nc1ccnn1-c1ccccn1)c1ccc(C(F)(F)F)cc1	70.6%	65.5%	> 10 µM	109%	104%	> 10 µM	83.2%	82.1%	> 10 µM	84.8%	83.1%	> 10 µM	4.4%	5.3%	> 10 µM	> 10 µM	inactive	inactive	inactive	inactive	Activity [22]: inactive; Activity (Vasopressin V1a receptor [23]): inactive; Activity [24]: inactive; Activity (Vasopressin V1a receptor [25]): inactive
CCOc1ccc(C[C@H]2NC(=O)CCSSC[C@@H](C(=O)N3CCC[C@H]3C(=O)N[C@@H](CCCN)C(=O)NCC(N)=O)NC(=O)[C@H](CC(N)=O)NC(=O)[C@H]([C@@H](C)O)NC(=O)[C@H]([C@@H](C)CC)NC2=O)cc1 [ATOSIBAN] ([Mpa][dY](Et)ITNCP[Orn]G-NH2; disulfide 1-6)																					IC50 (Oxytocin receptor [3]; read-out: IC50): 0.372 µM
